From ChEMBL document CHEMBL1156744, “Anti-tumoral activity of imidazoquines, a new class of antimalarials derived from primaquine” (Bioorg Med Chem Lett, 2009)

How the values were obtained:
Assay type in all cases: functional, cell-based
MCF7 = assay: Antitumor activity against human MCF7 cells after 48 hours hrs by SRB assay; conditions: MCF7, 48 h
Method in brief: (§1)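 Seeded cells were exposed to each compound across a broad concentration range for 48 h. Growth was read by sulforhodamine B staining, compared against untreated control. Values are mean ± SEM, n = 3–6.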

HT-29 = assay: Antitumor activity against human HT-29 cells after 48 hours hrs by SRB assay; conditions: HT-29, 48 h; method in brief: as §1
Caco-2 = assay: Antitumor activity against human Caco-2 cells after 48 hours hrs by SRB assay; conditions: Caco-2, 48 h; method in brief: as §1

Row | SMILES | IC50 (MCF7) | IC50 (HT-29) | IC50 (Caco-2)
1 | COc1cc(NC(C)CCCNC(C)=O)c2ncccc2c1 (stereo unspecified) | 57.3 µM | > 100 µM | 46 µM
2 | COc1cc(NC(C)CCCN2C(=O)[C@H](C)NC2(C)C)c2ncccc2c1 (stereo partly specified) | 42.3 µM | > 100 µM | 71 µM
3 | COc1cc(NC(C)CCCNC(=O)CNC(=O)[C@H](C)N)c2ncccc2c1 (stereo partly specified) | 21.3 µM | 92.3 µM | > 100 µM
4 | COc1cc(NC(C)CCCNC(=O)C2CCCN2C(=O)[C@@H](C)N)c2ncccc2c1 (stereo partly specified) | 15 µM | > 100 µM | 64 µM
5 | COc1cc(NC(C)CCCNC(=O)CN2C(=O)[C@H](C)NC23CCCCC3)c2ncccc2c1 (stereo partly specified) | 27 µM | > 100 µM | 74.7 µM
6 | COc1cc(NC(C)CCCNC(=O)CN2C(=O)[C@H](C)NC2(C)C)c2ncccc2c1 (stereo partly specified) | 38.3 µM | > 100 µM | 58 µM

Continued, values first:

Row | IC50 (MCF7) | IC50 (HT-29) | IC50 (Caco-2) | SMILES
7 | 86.5 µM | > 100 µM | > 100 µM | COc1cc(N)c2ncccc2c1
8 | 20 µM | 46.3 µM | > 100 µM | COc1cc(NC(C)CCCN2C(=O)CN(C(=O)[C@H](C)N)C2(C)C)c2ncccc2c1 (stereo partly specified)
9 | 63 µM | > 100 µM | 52.3 µM | FC(F)(F)c1ccc2c(Cl)ccnc2c1
10 | > 100 µM | > 100 µM | 60 µM | COc1cc(NC(C)CCCN2C(=O)CN(C(C)=O)C2(C)C)c2ncccc2c1 (stereo unspecified)
11 | > 100 µM | > 100 µM | 81 µM | O=C(O)c1cc2ccccc2nc1Cl
12 | 6.9 µM | 69.7 µM | 48 µM | COc1cc(NC(C)CCCN)c2ncccc2c1 (stereo unspecified) [PRIMAQUINE]
